Data: PMC12505120 (RSC Advances, 2025)
Read-outs that look alike come from different tables or passages of the source.

Legend:
HSA = HSA (Homo sapiens, UniProt P02768); test: HSA tryptophan fluorescence quenching; format: binding; conditions: for Stern–Volmer quenching constant Ksv × 10^4: values × 10^4, HSA 2.5 μM, Tris–HCl pH 7.4, 10% DMSO, 24 h; for ΔG: ΔG = −RT ln Kb; for predominant interaction mode with HSA: according to Ross's proposal from the signs of ΔH and ΔS
Outline: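 HSA in Tris–HCl (4.5 mM Trizma HCl, 0.5 mM Trizma base, 50 mM NaCl) held at 2.5 μM with test compound at 1, 2.5, 5, 10, 15, 20, 25 or 30 μM, using 10% DMSO. Incubated 24 h in a water bath at 300 K or 310 K. Excitation 270 nm, emission 300–500 nm, triplicates. Intensity at 330 nm fitted to Stern–Volmer (F0/F vs [Q]) and log((F0−F)/F) vs log[Q]. ΔG = −RT ln Kb.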

[1] = tested on: bovine serum albumin (BSA); conditions: cited from earlier work

Sequence of HSA (P02768 25-609): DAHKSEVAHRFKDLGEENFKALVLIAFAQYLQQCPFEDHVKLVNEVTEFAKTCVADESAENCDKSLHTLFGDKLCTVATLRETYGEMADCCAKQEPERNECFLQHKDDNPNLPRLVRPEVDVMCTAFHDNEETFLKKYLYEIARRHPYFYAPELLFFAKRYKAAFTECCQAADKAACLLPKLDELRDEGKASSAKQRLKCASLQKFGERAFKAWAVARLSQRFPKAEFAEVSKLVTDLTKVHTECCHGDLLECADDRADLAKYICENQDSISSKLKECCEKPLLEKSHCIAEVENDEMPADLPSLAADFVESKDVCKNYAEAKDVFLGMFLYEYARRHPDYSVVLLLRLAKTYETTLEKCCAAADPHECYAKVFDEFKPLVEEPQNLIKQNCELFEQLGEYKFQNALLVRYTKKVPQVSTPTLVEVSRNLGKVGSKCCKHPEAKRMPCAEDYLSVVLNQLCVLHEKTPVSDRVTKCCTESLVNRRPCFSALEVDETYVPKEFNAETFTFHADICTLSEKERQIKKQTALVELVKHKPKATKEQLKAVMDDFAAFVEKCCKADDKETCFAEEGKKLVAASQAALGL

ΔS (HSA; T 300 K) [J mol^−1 K^−1] | Stern–Volmer quenching constant Ksv × 10^4 (HSA; T 300 K) [M^−1] | ΔG (HSA; T 300 K) [kJ/mol] | ΔS (HSA; T 310 K) [J mol^−1 K^−1] | Stern–Volmer quenching constant Ksv × 10^4 (HSA; T 310 K) [M^−1] | ΔG (HSA; T 310 K) [kJ/mol] | predominant interaction mode with HSA (HSA) | fluorescence quenching mechanism (HSA; from temperature dependence of Ksv at 300 and 310 K) | SMILES | binding constant to BSA ([1]; HPBI complexed with benzoxaborole) [M⁻¹] | binding constant to BSA ([1]; free HPBI) [M⁻¹]
82.1 | 5.91 | -23.8 | 83.3 | 8.69 | -26.6 | hydrophobic interactions | dynamic fluorescence quenching mechanism | COc1ccc(/C=C/c2ccc(B3OC(C)(C)C(C)(C)O3)cc2)cc1 [3b] |  | 
105.1 | 10.1 | -29.3 | 122.4 | 17.7 | -35.9 | hydrophobic interactions |  | COc1ccc(/C=C/c2cccc3c2COB3O)cc1 [5a] |  | 
74.5 | 1.05 | -28.0 | 22.9 | 0.53 | -12.9 | electrostatic forces |  | COc1ccc(/C=C/c2ccc(B(O)O)cc2)cc1 [7a] |  | 
 |  |  |  |  |  |  |  | Oc1ccccc1-c1nc2ccccc2[nH]1 [HPBI, 2-(2-hydroxyphenyl)benzimidazole] | 1.2e+06 | 20000
